S1P3 antag-1: S1P3 (human) receptor antagonism; Q99500; CHO S1P3 NFAT-BLA reporter, FRET fluorescence, antagonist mode; inhibition, % at 4.98 µM; 170,000 tested, 0.27% active;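 active = inhibition above the plate cutoff, the mean inhibition of test wells on that plate plus 3 SD, cut at about 28% in these data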;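 also: cells challenged with S1P at its EC80 of 0.8 µM; blue over green emission ratio from cleaved BLA substrate after 4 h stimulation; 0% = S1P-stimulated wells and 100% = unstimulated DMSO-only wells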
Target sequence (Q99500 whole entry, looked up): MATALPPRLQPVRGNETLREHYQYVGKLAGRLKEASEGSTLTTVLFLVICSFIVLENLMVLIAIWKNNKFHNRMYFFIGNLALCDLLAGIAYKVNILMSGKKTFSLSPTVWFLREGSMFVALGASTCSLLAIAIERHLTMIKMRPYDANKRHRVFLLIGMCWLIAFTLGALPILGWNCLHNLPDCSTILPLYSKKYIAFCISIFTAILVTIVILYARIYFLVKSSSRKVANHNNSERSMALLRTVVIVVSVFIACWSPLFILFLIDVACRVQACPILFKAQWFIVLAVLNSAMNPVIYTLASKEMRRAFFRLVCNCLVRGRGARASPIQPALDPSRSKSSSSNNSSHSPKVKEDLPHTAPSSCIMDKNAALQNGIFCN
MDM2 E3 inh: blocks human Mdm2 ubiquitin ligase activity. Q00987. cell-based MDM2 ubiquitination luciferase reporter, 2 h; 0 = plate control, 100 = twice control, blank-subtracted. signal enhancement, % at 5 µM. 210,000 tested, 0.11% active. AID 1230;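 active = signal enhancement of 30% or more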;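 also: luminescence tracks abundance of the self-degrading MDM2-luciferase fusion protein; higher signal means inhibition of MDM2 E3 ligase activity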
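system = mammalian cells stably expressing self-ubiquitinating, self-degrading MDM2 E3–luciferase fusion | quantity = 2000 cells per well seeded | incubation = 4 h cell settling then 2 h compound exposure, 37 °C | signal = SteadyLite luminescence, 15 min reagent step | benchmarks = plate control and blank wells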
Hsp70 activator: switches on Hsp70 transcription; AID 1203; activation, % at 10 µM; HeLa Hsp70 promoter luciferase reporter, luminescence; scaled: vehicle 0, proteasome-inhibitor control 100%; 200,000 tested, 0.04% active;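 active = activation above the mean across all tested compounds plus 3 SD, cutoff set per campaign, cut at about 5.5% in these data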;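 also: 100% = MG132 at 30 µM as the positive control and 0% = DMSO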
CHOP inh: CHOP inhibition in unfolded protein response. AID 2732. CHO-K1 CHOP-promoter luciferase, tunicamycin-induced, 15-18 h. inhibition, % at 10 µM. 220,000 tested, 3.8% active;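 active = compounds that reduced the stress-induced luciferase reporter signal by more than about 70% of percent inhibition, limit read from the data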;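 also: 0% = tunicamycin plus vehicle and 100% = wells without tunicamycin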
S1P3 antag-2: confirmation of human S1P3 receptor antagonists | shares compounds with S1P3 antag-1 | CHO S1P3 NFAT-BLA reporter, FRET, antagonist mode | inhibition, % at 4.98 µM | 240 tested, 30% active;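 active = inhibition above the hit threshold that was computed for the earlier primary screen, cut at about 30% in these data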;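 also: 0% = S1P-stimulated wells and 100% = unstimulated DMSO-only wells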
An asterisk follows results filed as active; / = not tested or not shown. Most compounds without a hit are left out; they make up all but 4% or so of the library.

SMILES	S1P3 antag-1	MDM2 E3 inh	Hsp70 activator	CHOP inh	others
CC(C)(O)[C@H]1O[C@H]2CC[C@@]3(C)[C@@](O)(CC[C@H]4Cc5c([nH]c6ccccc56)[C@@]43C)C2=CC1=O	4	-6	0	82*
CP(=O)(O)C1=CCNCC1	/	/	/	1
O=C(CNC(=O)c1ccc(Br)cc1)Nc1ccc(Br)cc1C(=O)c1ccccc1	11	/	0	77*
Cn1ncnc2c(=O)n(C)c(=O)nc1-2	105*	/	/	/
O=C(N/N=C/C1C(=O)NC(=S)N(c2ccccc2)C1=O)c1cc(Br)c(O)c(Br)c1 (stereo unspecified)	-4	2	0	12
CCCCCc1nc2c(c(=O)c3ccccc3n2C)c(=O)n1C1CCCCCC1	-4	-17	0	103*
O=C1NC(=O)N(c2ccccc2)C(=O)/C1=C\C=C\c1ccccc1	-8	26	/	81*
COc1cccc(NP(=O)(Oc2ccccc2)Oc2ccccc2)c1	6	-15	0	16
Cc1ccc(N2C(=O)NC(=O)C3(Cc4ccccc4N4CCN(c5ccccc5)CC43)C2=O)cc1 (stereo unspecified)	-14	0	0	70*
COc1cccc(NP(=O)(Oc2ccccc2Cl)Oc2ccccc2Cl)c1	-5	-1	0	91*
CCNC(=O)[C@H]1O[C@@H](n2cnc3c(N)ncnc32)C(O)[C@H]1O (stereo partly specified)	/	/	/	-17
CCN1C(=O)C(=Cc2cc(C)n(C3CC3)c2C)C(=O)N(CC)C1=S	-6	/	0	9
Cc1ccc(OP(=O)(NC(C)c2ccccc2)Oc2ccc(C)cc2)cc1 (stereo unspecified)	-8	-2	0	77*
CN1C[C@@H](CS(=O)(=O)N(C)C)C[C@@H]2c3cccc4c3c(cn4C)C[C@H]21	/	/	/	-4
CCOc1ccc(-c2c(C)n(-c3ccc(OCC)cc3)c3[n+]2CCCCC3)cc1	40*	-64	/	68	S1P3 antag-2=16
Cc1cc(C)cc(N2C(=O)NC(=O)/C(=C\c3cc(C)n(C)c3C)C2=O)c1	-9	-1	0	10
CCCCn1c(O)c(C=NC2CC3CCC2(C)C3(C)C)c(=O)[nH]c1=O (stereo unspecified)	-5	-1	0	95*
Cc1ccccc1N1C(=O)NC(=O)/C(=C\c2cc(Br)c(N3CCOCC3)o2)C1=O	13	-1	0	72*
Cn1c(O)c(/C=N/N2CCOCC2)c(=O)[nH]c1=S	1	-13	/	-1
Cc1ccc(CN2C3CCCC2CC(NC(=S)NCc2ccccc2)C3)cc1 (stereo unspecified)	-4	-2	0	10
Cc1cc2c(C(C)C)c(O)c(O)c(C=O)c2c(O)c1-c1c(C)cc2c(C(C)C)c(O)c(O)c(C=O)c2c1O	15	/	0	109*
CC1CCCN(C(=O)c2ccc(N3CC4CC(C3)c3cccc(=O)n3C4)c([N+](=O)[O-])c2)C1 (stereo unspecified)	-6	-1	0	9
c1ccc2sc(C3(N4CCCCC4)CCCCC3)cc2c1	/	/	/	-2
O=C(COC(=O)Cc1ccccc1)Nc1ccc(Cl)cn1	36*	5	0	14	S1P3 antag-2=-11
C=CCn1c(O)c(C(C)=O)c(=O)[nH]c1=O (tested in a mixture with another compound)	-8	-31	/	8
SMILES	S1P3 antag-1	MDM2 E3 inh	Hsp70 activator	CHOP inh	others
COc1ccc(CCn2c(O)c(C=Nc3ccc(NC(C)=O)cc3)c(=O)[nH]c2=O)cc1OC	-5	-7	/	2
O=c1[nH]c(=O)n(C2CCCCCC2)c(O)c1C=NCCCN1CCOCC1	-6	-14	0	12
CN(C)c1ccc(C=C2C(=O)NC(=S)NC2=O)cc1[N+](=O)[O-]	-4	0	0	-9
O=c1[nH]c(=O)n(CCC2=CCCCC2)c(O)c1/C=N/Nc1ccccc1	1	-6	0	61
CCc1ccc(N2C(=O)NC(=O)/C(=C\C=C\c3ccco3)C2=O)cc1	1	/	/	108*
CC(C)c1ccc(N2C(=O)NC(=O)/C(=C/C=C/c3ccco3)C2=O)cc1	-4	-5	0	103*
CC1=NN(c2ccccc2)C(=O)C1/C=C1\C(=O)NC(=O)N(c2cc(C)cc(C)c2)C1=O (stereo unspecified)	/	10	0	49
COc1ccc(N=Cc2c(O)n(Cc3cccs3)c(=O)[nH]c2=O)cc1	-24	-6	0	81*
Cc1ccccc1-n1c(/C=C/c2ccccn2)nc2ccccc2c1=O	-5	/	/	-22
Clc1ccc(N2CC3CCC(C2)N3)nn1	/	/	/	4
O=c1[nH]c(=O)n(CCC2=CCCCC2)c(O)c1/C=N/Nc1cccc2ccccc12	5	/	/	71*
CC(O)C(C)OC(=O)[C@@H]1C[C@@H]2c3cccc4c3c(cn4C(C)C)C[C@H]2N(C)C1 (stereo partly specified)	/	/	/	0
O=C1NC(=S)NC(=O)C1=Cc1cccc2cc3ccccc3cc12	2	11	/	108*
O=c1[nH]c2c(c(=O)n1C1CCCCC1)CCC2	11	-3	0	5
O=C1NC(=O)N(Cc2ccc(F)cc2)C(=O)/C1=C\C=C\c1ccco1	-12	4	/	0
CC(C)CC(NP(=O)(O)O[C@@H]1O[C@@H](C)[C@H](O)[C@@H](O)[C@H]1O)C(=O)NC(Cc1c[nH]c2ccccc12)C(=O)O (stereo partly specified)	/	/	/	-10
Oc1ccc2c3c1O[C@H]1c4oc5ccccc5c4C[C@@]4(O)C(C2)N(CC2CC2)CCC314 (stereo partly specified)	/	/	/	-23
Cc1ccc2c(c1)CC1(CN2C)C(=O)NC(=O)N(CCc2ccccc2)C1=O (stereo unspecified)	/	-15	0	91*
O=c1[nH]c(=O)n(Cc2ccccc2)c(O)c1/C=C1\C=Nc2ccccc21	8	-10	0	83*
COc1ccc(CN2CCN(c3ccccc3)CC2)c(C)c1C	16	-17	0	80*
CCCCCCn1c(=O)c(C(=O)Nc2c(C)n(C)n(-c3ccccc3)c2=O)c(O)c2ccccc21	-4	/	/	90*
C1=C(c2c[nH]c3ccccc23)CCNC1	-49	-20	1	77*
COC(=O)C1=CO[C@@H](C)[C@@H]2CN3CC[C@@]4(C(=O)Nc5ccccc54)[C@@H]3C[C@H]12	-21	/	0	10
O=c1cc(C(F)(F)F)c2cc3c4c(c2o1)CCCN4CCC3	/	-18	0	93*
CCCC(C)C1C(C#N)=C(N)Oc2c1c(=O)oc1ccccc21 (stereo unspecified)	-7	-93	0	76*
Nc1c(C(=O)NCCc2ccccc2)c2nc3ccccc3nc2n1CCN1CCOCC1	-67	-7	0	88*
Cc1cc(/C=C2\C(=O)NC(=O)N(c3ccc(Cl)cc3)C2=O)c(C)n1C	5	-10	0	79*
Clc1ccc2c(c1)C(c1ccccc1Cl)=NCc1nnc(N3CCN(CCOc4ccccc4)CC3)n1-2	-7	-9	0	88*
CCCC(=O)c1c(O)[nH]c(=O)[nH]c1=O	-12	1	0	-5
